We go through three compounds from ChEMBL document CHEMBL1151252, “New lamellarin alkaloids from the Indian ascidian Didemnum obscurum and their antioxidant properties” (J Nat Prod, 2004).

The term IC50 denotes the concentration needed to halve the response being measured.

A short description of test [1]: DPPH radical scavenging activity assessed as ratio of IC50 for trolox to IC50 for test compound. It counts as functional. The procedure, abridged:
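TEAC is the ratio of Trolox IC50 to sample IC50. Both come from the same HPLC DPPH scavenging assay: 250 μM final DPPH, 20 min in the dark at room temperature, reversed-phase HPLC with diode-array detection. Each IC50 is derived by linear regression from at least five concentrations in triplicate.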
On the technique in general: The DPPH test is a chemical assay of radical scavenging.

Test [2] deals with Radical scavenging activity. Kind of test: Antioxidant activity assessed as DPPH radical scavenging activity by HPLC. It counts as functional. Summed up:
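In the HPLC DPPH assay, test material in methanol or DMSO is mixed 1:1 with methanolic DPPH (final 250 μM) and held in the dark for 20 min at room temperature, then filtered and run on reversed-phase HPLC with diode-array detection. IC50 is obtained by linear regression over at least five concentrations, each in triplicate.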

`Cc1c(C)c2c(c(C)c1O)CC[C@@](C)(CCC[C@H](C)CCC[C@H](C)CCCC(C)C)O2` [ALPHA-TOCOPHEROL]: the Ratio IC50 in test [1] turned out to be 1.07. The IC50 in test [2] is 63.6 µM.
As for `CC(C)(Sc1cc(C(C)(C)C)c(O)c(C(C)(C)C)c1)Sc1cc(C(C)(C)C)c(O)c(C(C)(C)C)c1` [PROBUCOL], in test [1], the Ratio IC50 is 1.29. For the same compound, in test [2], the 50% inhibitory concentration (IC50) came out at 52.7 µM.
The like results for `Cc1c(C)c2c(c(C)c1O)CCC(C)(C(=O)O)O2` (stereo unspecified) [TROLOX] were, in that order, 1 and 67.8 µM.
